In series [1] the test system is Saccharomyces cerevisiae. Description: Inhibition of TIM16-mediated Saccharomyces cerevisiae J47D proliferation in log phase at 1 mM measured for every 30 mins. The gist of the method: (§1)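 Log-phase S. cerevisiae J47D plated at 1.5 × 10⁴ cells/well in YEPD. Compounds in DMSO added across 0–1 mM, triplicate wells, 1% final DMSO. Cultured at 30 °C with OD600 read every 30 min. n = 3; each experiment done at least twice independently.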

The test system of series [2] is Saccharomyces cerevisiae. Description: Inhibition of TIM16-mediated Saccharomyces cerevisiae J47D proliferation in log phase at 100 uM measured for every 30 mins. In outline: as §1
Series [3] relates to Saccharomyces cerevisiae. Kind of series: Inhibition of TIM16-mediated Saccharomyces cerevisiae J47D proliferation in log phase at 10 uM measured for every 30 mins. In outline:
as §1

Series [4] has as its system Saccharomyces cerevisiae. Kind of series: Inhibition of TIM16-mediated Saccharomyces cerevisiae J47D proliferation in log phase at 1 uM measured for every 30 mins. In outline: as §1
The nature of series [5]: Solubility of the compound at 1 mM. In kind it is physicochemical. The note with it: 1000 µM.
The nature of series [6]: Binding affinity to Saccharomyces cerevisiae Magmas by fluorometric titration. The gist of the method: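 Intrinsic Trp/Tyr fluorescence of yeast Magmas (3 µM, unit as printed) in 50 mM Bis–Tris pH 7.1, 25 °C. Excitation 295 nm, emission read at 365 nm. Ligand titrated from 0 to […] using freshly made stock. Dilution kept ≤10% and corrected for. Kd obtained by fitting intensity versus total ligand concentration to a single-site binding equation.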

The test system of series [7] is Saccharomyces cerevisiae. Kind of series: Inhibition of Saccharomyces cerevisiae TIM16 N84T mutant-mediated proliferation up to 60 mins. In outline: (§2)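 Yeast whose wild-type TIM16 plasmid was lost on FOA selection, carrying plasmid-borne Tim16 N84T or A104S mutants, cultured in YEPD at 30 °C. Compound added at graded concentrations in DMSO (1% final), triplicate wells. OD600 read every 30 min; compared with the wild-type plasmid strain.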

Series [8] relates to T1, Saccharomyces cerevisiae [A104S].
T1 sequence (whole entry): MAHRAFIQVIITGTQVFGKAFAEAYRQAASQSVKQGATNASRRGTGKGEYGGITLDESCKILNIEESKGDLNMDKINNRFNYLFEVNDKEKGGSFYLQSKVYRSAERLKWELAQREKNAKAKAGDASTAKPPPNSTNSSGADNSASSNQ
Description: Inhibition of Saccharomyces cerevisiae TIM16 A104S mutant-mediated proliferation up to 60 mins. The gist of the method: as §2

The structures appear in SMILES notation. Active and inactive are the calls of the source. The calls are words filed in the database; no cut-off is given here.

On to `Brc1ccc2c(c1)C=CC(c1ccccc1)O2` (stereo not drawn), for which the inhibition result with Saccharomyces cerevisiae [1], in the series with Saccharomyces cerevisiae [2] and with Saccharomyces cerevisiae [3] was “Active” throughout. The inhibition entry with Saccharomyces cerevisiae [4] is “inactive”.

As to `O=[N+]([O-])c1ccc2c(c1)C=CC(c1ccccc1)O2` (stereo not drawn), the inhibition result in the series with Saccharomyces cerevisiae [1], in the series on Saccharomyces cerevisiae [2], with Saccharomyces cerevisiae [3] and with Saccharomyces cerevisiae [4] was “inactive” in each case.

Take `Clc1ccc2c(c1)C=CC(c1ccccc1)O2` (stereo not drawn): the inhibition entry in the series with Saccharomyces cerevisiae [2] is “Active”. Further, the inhibition entry with Saccharomyces cerevisiae [3] and with Saccharomyces cerevisiae [4] was “inactive” in each case. Besides, the solubility entry in series [5] is reported as “Insoluble”.

With `CCCCCCCCC1C=Cc2cc([N+](=O)[O-])ccc2O1` (stereo not drawn), in the series on Saccharomyces cerevisiae [2], the inhibition entry is “Active”. Also, the inhibition entry with Saccharomyces cerevisiae [3] and in the series on Saccharomyces cerevisiae [4] was “inactive” in each case. The solubility result in series [5] is recorded as “Insoluble”.

In turn, `CCC1=C(C)/C(=C/c2ccc(C(=O)NC(=N)N)cc2)CCC1(C)C` showed a Kd in series [6] of 33.5 µM. Further, the inhibition entry (in the series with Saccharomyces cerevisiae [1]; in the series on Saccharomyces cerevisiae [2]; with Saccharomyces cerevisiae [3]; in series [8]) was “Active” throughout. Moreover, the inhibition result in the series on Saccharomyces cerevisiae [4] and with Saccharomyces cerevisiae [7] was “inactive” in each case.

These data come from ChEMBL document CHEMBL1777739, “Design, synthesis, and biological activity of novel Magmas inhibitors” (Bioorg Med Chem Lett, 2011).
